≈ marks a conversion by molar mass, not a printed value. Calls of active or inactive are those of the source. The calls are words filed in the database; no cut-off is given here.
What was measured:
HepG2 = assay: Cytotoxicity against human HepG2 cells after 48 hrs by Alamar Blue assay; type: cell-based; details: hepg2, 48 h
[1] = system: Trypanosoma brucei brucei; assay: Antiparasitic activity against Trypanosoma brucei brucei BF427 assessed as growth inhibition by Alamar Blue assay; type: functional, organism-based
In short: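 Bloodstream-form T. brucei brucei BF427 grown with serial compound dilutions, each tested in triplicate. Growth quantified with AlamarBlue. Pentamidine isothionate included in every assay as positive control.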

L6 = assay: Cytotoxicity against rat L6 cells after 48 hrs by Alamar Blue assay; type: cell-based; details: l6, 48 h
[2] = Cytotoxicity against human CRL8155 cells after 48 hrs by Alamar Blue assay; type: cell-based; details: crl8155, 48 h
Mus musculus [3] = assay: Elimination half life in mouse plasma at 50 mg/kg, po by LC-MS analysis; type: ADME, organism-based; parameters: dose 50 mg/kg, route oral; details: in vivo
In short: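 Mice dosed by oral gavage at 50 mg/kg in 0.2 mL vehicle (7% Tween 80, 3% ethanol, 5% DMSO, 0.9% saline), groups of three. Plasma separated and extracted with acetonitrile, and compound quantified by LC-MS/MS.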

[4] = Apparent permeability across MDCK2 cells expressing human MDR1; type: ADME, cell-based, Canis lupus familiaris; details: dog, mdck-ii
In short: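 MDCKII cells transfected with human MDR1 (P-gp) grown as monolayers; permeability (Papp) measured in triplicate with and without the MDR1 inhibitor GF-120918.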

Nucleic Acid [5] = assay: Ratio of drug level in brain to plasma in mouse at 5 mg/kg, ip after 60 mins; type: ADME, organism-based; parameters: dose 5 mg/kg, route intraperitoneal; details: 1 h
In short: (§1)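 Mice, groups of three, received 5 mg/kg ip in 0.4 mL vehicle (7% Tween 80, 3% ethanol, 5% DMSO, 0.9% saline) and were sacrificed at set times. Brains were weighed, frozen and homogenized in acetonitrile; plasma came from heparinized capillary blood. Both were measured by LC-MS/MS. Brain concentration used 1 g = 1 mL and was corrected for 2.5% vasculature volume.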

[6] = Aqueous solubility of the compound at pH 2 after 5 to 10 mins by HPLC analysis; type: physicochemical; details: buffer
Mus musculus [7] = assay: (§2) Tmax in mouse plasma at 50 mg/kg, po by LC-MS analysis; type: ADME, organism-based; parameters: dose 50 mg/kg, route oral; details: in vivo
In short: (§3)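 Mice, groups of three, were given 50 mg/kg by oral gavage in 0.2 mL vehicle (7% Tween 80, 3% ethanol, 5% DMSO, 0.9% saline). Blood was sampled at 30, 60, 120, 180, 240 and 360 min. Plasma was separated and extracted with acetonitrile, and compound was quantified by LC-MS/MS.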

[8] = Clearance in mouse plasma at 50 mg/kg, po by LC-MS analysis; type: ADME, organism-based; parameters: dose 50 mg/kg, route oral
In short: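 Mice, three per compound, given 50 mg/kg by oral gavage in 0.2 mL of 7% Tween 80/3% ethanol/5% DMSO/0.9% saline. Plasma extracted with acetonitrile and quantified by LC-MS/MS.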

[9] = Aqueous solubility of the compound at pH 7.4 after 5 to 10 mins by HPLC analysis; type: physicochemical; details: buffer
Mus musculus [10] = assay: (§4) AUC in mouse plasma at 50 mg/kg, po by LC-MS analysis; type: ADME, organism-based; parameters: dose 50 mg/kg, route oral; details: in vivo; in short: as §3
Nucleic Acid [11] = assay: Ratio of drug level in brain to plasma in mouse at 5 mg/kg, ip after 15 mins; type: ADME, organism-based; parameters: dose 5 mg/kg, route intraperitoneal; details: 0.25 h; in short: as §1
Mus musculus [12] = assay: (§5) Cmax in mouse plasma at 50 mg/kg, po LC-MS analysis; type: ADME, organism-based; parameters: dose 50 mg/kg, route oral; details: in vivo; in short: as §3
Liver microsome = assay: Half life in human liver microsomes by LC-MS analysis; type: ADME
In short: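 Compounds incubated with mouse or human liver microsomes. Samples removed at time points and analysed by LC-MS/MS. Dextromethorphan and testosterone used as reference drugs to standardize each assay.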

[13] = system: Trypanosoma brucei rhodesiense; assay: Antiparasitic activity against Trypanosoma brucei rhodesiense; type: functional, organism-based
Rattus norvegicus [14] = assay: Oral bioavailability in Sprague-Dawley rat at 21.3 mg/kg by LC-MS analysis; type: ADME, organism-based; details: in vivo
[15] = system: Trypanosoma brucei rhodesiense; assay: Antitrypanosomal activity against Trypanosoma brucei rhodesiense ST1B900 infected in Swiss Webster mouse assessed as cure from infection at 5 to 50 mg/kg, po bid administered 48 hrs postinfection for 5 days measured on day 60; type: functional, organism-based
Rattus norvegicus [16] = assay: Apparent volume of distribution at steady state in Sprague-Dawley rat at 20 mg/kg, po and 5 mg/kg, iv by LC-MS analysis; type: ADME, organism-based; details: in vivo
In short: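 Jugular-cannulated Sprague-Dawley rats, two per route. Oral gavage 20 mg/kg or iv 5 mg/kg infused over 0–3 min, each in 1 mL of 7% Tween 80/3% EtOH/5% DMSO/saline. Jugular blood sampled from 5 to 1440 min. Plasma extracted with acetonitrile and analysed by LC-MS/MS.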

[17] = as §2; type: ADME, organism-based; parameters: dose 50 mg/kg, route oral; details: plasma; in short: as §3
[18] = system: Trypanosoma brucei rhodesiense; assay: Antitrypanosomal activity against Trypanosoma brucei rhodesiense ST1B900 infected in Swiss Webster mouse assessed as cure from infection at 50 mg/kg, po qd administered 48 hrs postinfection for 5 days measured on day 60; type: functional, organism-based; parameters: dose 50 mg/kg
[19] = as §4; type: ADME, organism-based; parameters: dose 50 mg/kg, route oral; details: plasma; in short: as §3
[20] = system: Trypanosoma brucei rhodesiense; assay: Antitrypanosomal activity against Trypanosoma brucei rhodesiense ST1B900 infected in Swiss Webster mouse assessed as cure from infection at 1 mg/kg, po bid administered 48 hrs postinfection for 5 days measured on day 4 to 13; type: functional, organism-based; parameters: dose 1 mg/kg
[21] = as §5; type: ADME, organism-based; parameters: dose 50 mg/kg, route oral; details: plasma; in short: as §3

Compound | CC50 (HepG2) | EC50 [1] | CC50 [2] | also measured
O=C(Nc1ccc(F)c(-c2nc3cc(Cl)cnc3[nH]2)c1)N1CCCC1 | > 50 µM | 0.05 µM | > 50 µM | CC50 (L6): 15 µM
O=C(Nc1ccc(F)c(-c2nc3cc(-c4cncc(Cl)c4)cnc3[nH]2)c1)N1CCCC1 | > 50 µM | 0.005 µM | 38 µM | –
O=C(Nc1ccc(F)c(-c2nc3cc(-c4ccc(Cl)nc4)cnc3[nH]2)c1)N1CCCC1 | > 50 µM | 0.01 µM | 3.8 µM | –
O=C(Nc1ccc(F)c(-c2nc3cc(-c4cncnc4)cnc3[nH]2)c1)N1CCCC1 | > 50 µM | 0.03 µM | 12 µM | –
O=C(Nc1ccc(Cl)c(-c2nc3ncccc3o2)c1)c1ccco1 | > 50 µM | 0.22 µM | > 50 µM | beta t1/2 (Mus musculus [3]): 53 min; Papp [4]: 41.7 ×10⁻⁶ cm/s; BPR (Nucleic Acid [5]): 0.38; solubility [6]: 22 µM (≈ 7.47 µg/mL); Tmax (Mus musculus [7]): 30 min; CC50 (L6): > 50 µM; CL/F [8]: 98 mL/min/kg; solubility [9]: 20 µM (≈ 6.79 µg/mL); AUC (Mus musculus [10]): 187 µM·min; BPR (Nucleic Acid [11]): 0.54; Cmax (Mus musculus [12]): 60 nM; t1/2 (Liver microsome): 6.4 min
COc1ccc(-c2cnc3[nH]c(-c4cc(NC(=O)N5CCCC5)ccc4F)nc3c2)cn1 | > 50 µM | 0.005 µM | > 50 µM | –
O=C(Nc1ccc(Cl)c(-c2nc3ncccc3o2)c1)C(F)(F)F | – | – | – | EC50 [13]: > 50 µM
Cc1cncc(-c2cnc3[nH]c(-c4cc(NC(=O)N5CCCC5)ccc4F)nc3c2)c1 | > 50 µM | 0.01 µM | > 50 µM | –
O=C(Nc1ccc(F)c(-c2nc3cc(-c4ccoc4)cnc3[nH]2)c1)N1CCCC1 | > 50 µM | 0.004 µM | 25 µM | –
COc1cccc(-c2cnc3[nH]c(-c4cc(NC(=O)N5CCCC5)ccc4F)nc3c2)c1 | 35 µM | 0.01 µM | 3.6 µM | –
O=C(c1ccco1)N(C(=O)c1ccco1)c1ccc(F)c(-c2nc3ncccc3o2)c1 | > 50 µM | 0.12 µM | > 50 µM | CC50 (L6): > 50 µM
O=C(Nc1ccc(F)c(-c2nc3cc(-c4cncc(N5CCCC5)c4)cnc3[nH]2)c1)N1CCCC1 | > 50 µM | 0.02 µM | 8 µM | –
O=C(Nc1ccc(F)c(-c2nc3ncc(-c4ccccc4)cc3o2)c1)c1ccco1 | – | 0.04 µM | – | CC50 (L6): 7 µM; EC50 [13]: 0.08 µM
Cc1cccc(-c2cnc3[nH]c(-c4cc(NC(=O)N5CCCC5)ccc4F)nc3c2)c1 | 10 µM | 0.002 µM | 5 µM | –
O=C(Nc1ccc(F)c(-c2nc3cc(-c4ccccc4)cnc3[nH]2)c1)N1CCCC1 | – | 0.002 µM | – | F (Rattus norvegicus [14]): 35%; Papp [4]: 40.1 ×10⁻⁶ cm/s; BPR (Nucleic Acid [5]): 0.5; Activity [15]: Active; Vdss(app) (Rattus norvegicus [16]): 2.4 L/kg; Tmax [17]: 30 min; Activity [18]: Active; AUC [19]: 18.8 µM·h; Activity [20]: inactive; Cmax [21]: 4300 nM
O=C(Nc1ccc(F)c(-c2nc3cc(-c4ccsc4)cnc3[nH]2)c1)N1CCCC1 | > 50 µM | 0.002 µM | 6 µM | –
O=C(Nc1ccc(F)c(-c2nc3ncc(-c4ccc(F)cc4)cc3o2)c1)c1ccco1 | 32 µM | 0.05 µM | > 50 µM | EC50 [13]: 0.1 µM
O=C(Nc1ccc(F)c(-c2nc3cc(Cl)cnc3[nH]2)c1)c1ccco1 | > 50 µM | 0.07 µM | 1.7 µM | CC50 (L6): > 50 µM
O=C(Nc1ccc(Cl)c(-c2nc3ncccc3o2)c1)N1CCCC1 | > 50 µM | 0.09 µM | > 50 µM | –
O=C(Nc1ccc(F)c(-c2nc3cc(-c4ccnc(Cl)c4)cnc3[nH]2)c1)N1CCCC1 | > 50 µM | 0.004 µM | > 50 µM | –
O=C(Nc1ccc(F)c(-c2nc3cc(-c4cccc(OC(F)(F)F)c4)cnc3[nH]2)c1)N1CCCC1 | > 50 µM | 0.03 µM | 11 µM | –
O=C(Nc1ccc(F)c(-c2nc3cc(-c4cccc(Cl)c4)cnc3[nH]2)c1)N1CCCC1 | > 50 µM | 0.002 µM | 2.8 µM | –

Reference: ChEMBL document CHEMBL3112469, “Substituted 2-phenylimidazopyridines: a new class of drug leads for human African trypanosomiasis” (J Med Chem, 2014)
